Source: ChEMBL document CHEMBL4627283, “Discovery and optimization of 4-oxo-2-thioxo-thiazolidinones as NOD-like receptor (NLR) family, pyrin domain-containing protein 3 (NLRP3) inhibitors” (Bioorg Med Chem Lett, 2020)

Key:
[1] = target: T1, NACHT, LRR and PYD domains-containing protein 3 (Homo sapiens, UniProt Q96P20); assay: Inhibition of NLRP3 inflammasome (unknown origin) activation in LPS-primed bone marrow derived macrophage cells assessed as effect on IL-1beta production in presence of nigericin by ELISA
T1 sequence (Q96P20 whole entry, the tested form may be a part): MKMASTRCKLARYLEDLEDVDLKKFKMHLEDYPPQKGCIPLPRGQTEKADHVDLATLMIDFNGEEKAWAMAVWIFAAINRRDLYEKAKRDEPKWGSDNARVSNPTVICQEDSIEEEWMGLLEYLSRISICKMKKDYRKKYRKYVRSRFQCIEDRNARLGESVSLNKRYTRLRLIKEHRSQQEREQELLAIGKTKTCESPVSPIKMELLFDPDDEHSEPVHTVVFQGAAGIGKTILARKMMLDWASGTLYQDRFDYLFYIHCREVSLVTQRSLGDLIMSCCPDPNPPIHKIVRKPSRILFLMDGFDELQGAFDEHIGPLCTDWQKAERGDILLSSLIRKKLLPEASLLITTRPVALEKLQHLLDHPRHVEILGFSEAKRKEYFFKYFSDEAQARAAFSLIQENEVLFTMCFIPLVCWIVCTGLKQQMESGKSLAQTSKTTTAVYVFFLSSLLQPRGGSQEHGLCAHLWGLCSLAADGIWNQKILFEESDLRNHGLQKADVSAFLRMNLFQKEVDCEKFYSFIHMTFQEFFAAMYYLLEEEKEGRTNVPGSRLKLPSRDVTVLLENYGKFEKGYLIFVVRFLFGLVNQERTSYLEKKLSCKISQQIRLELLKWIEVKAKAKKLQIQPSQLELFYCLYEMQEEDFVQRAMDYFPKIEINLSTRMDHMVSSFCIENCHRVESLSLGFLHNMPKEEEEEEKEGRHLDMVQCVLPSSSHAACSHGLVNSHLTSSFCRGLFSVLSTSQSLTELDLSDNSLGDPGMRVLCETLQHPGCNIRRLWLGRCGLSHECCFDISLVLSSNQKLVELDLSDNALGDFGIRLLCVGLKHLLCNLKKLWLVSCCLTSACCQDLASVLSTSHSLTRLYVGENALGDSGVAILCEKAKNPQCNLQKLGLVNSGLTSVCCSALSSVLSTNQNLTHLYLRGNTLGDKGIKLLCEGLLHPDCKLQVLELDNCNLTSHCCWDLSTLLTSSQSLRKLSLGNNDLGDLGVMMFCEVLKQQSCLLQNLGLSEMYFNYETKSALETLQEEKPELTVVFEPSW
Procedure, shortened: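 BMDMs pretreated with varied doses of compound, then LPS-primed and stimulated with nigericin; IL-1β in supernatant by ELISA, normalized to DMSO-treated control; IC50 given as mean ± SD.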

[2] = target: Cystic fibrosis transmembrane conductance regulator (Homo sapiens) (UniProt P13569); assay: Inhibition of CFTR in human HT-29 cells assessed as effect on intracellular chloride efflux at 20 uM relative to control; assay type: cell-based
Chain of Cystic fibrosis transmembrane conductance regulator (Homo sapiens) (P13569 whole entry, looked up, the tested form may be a part): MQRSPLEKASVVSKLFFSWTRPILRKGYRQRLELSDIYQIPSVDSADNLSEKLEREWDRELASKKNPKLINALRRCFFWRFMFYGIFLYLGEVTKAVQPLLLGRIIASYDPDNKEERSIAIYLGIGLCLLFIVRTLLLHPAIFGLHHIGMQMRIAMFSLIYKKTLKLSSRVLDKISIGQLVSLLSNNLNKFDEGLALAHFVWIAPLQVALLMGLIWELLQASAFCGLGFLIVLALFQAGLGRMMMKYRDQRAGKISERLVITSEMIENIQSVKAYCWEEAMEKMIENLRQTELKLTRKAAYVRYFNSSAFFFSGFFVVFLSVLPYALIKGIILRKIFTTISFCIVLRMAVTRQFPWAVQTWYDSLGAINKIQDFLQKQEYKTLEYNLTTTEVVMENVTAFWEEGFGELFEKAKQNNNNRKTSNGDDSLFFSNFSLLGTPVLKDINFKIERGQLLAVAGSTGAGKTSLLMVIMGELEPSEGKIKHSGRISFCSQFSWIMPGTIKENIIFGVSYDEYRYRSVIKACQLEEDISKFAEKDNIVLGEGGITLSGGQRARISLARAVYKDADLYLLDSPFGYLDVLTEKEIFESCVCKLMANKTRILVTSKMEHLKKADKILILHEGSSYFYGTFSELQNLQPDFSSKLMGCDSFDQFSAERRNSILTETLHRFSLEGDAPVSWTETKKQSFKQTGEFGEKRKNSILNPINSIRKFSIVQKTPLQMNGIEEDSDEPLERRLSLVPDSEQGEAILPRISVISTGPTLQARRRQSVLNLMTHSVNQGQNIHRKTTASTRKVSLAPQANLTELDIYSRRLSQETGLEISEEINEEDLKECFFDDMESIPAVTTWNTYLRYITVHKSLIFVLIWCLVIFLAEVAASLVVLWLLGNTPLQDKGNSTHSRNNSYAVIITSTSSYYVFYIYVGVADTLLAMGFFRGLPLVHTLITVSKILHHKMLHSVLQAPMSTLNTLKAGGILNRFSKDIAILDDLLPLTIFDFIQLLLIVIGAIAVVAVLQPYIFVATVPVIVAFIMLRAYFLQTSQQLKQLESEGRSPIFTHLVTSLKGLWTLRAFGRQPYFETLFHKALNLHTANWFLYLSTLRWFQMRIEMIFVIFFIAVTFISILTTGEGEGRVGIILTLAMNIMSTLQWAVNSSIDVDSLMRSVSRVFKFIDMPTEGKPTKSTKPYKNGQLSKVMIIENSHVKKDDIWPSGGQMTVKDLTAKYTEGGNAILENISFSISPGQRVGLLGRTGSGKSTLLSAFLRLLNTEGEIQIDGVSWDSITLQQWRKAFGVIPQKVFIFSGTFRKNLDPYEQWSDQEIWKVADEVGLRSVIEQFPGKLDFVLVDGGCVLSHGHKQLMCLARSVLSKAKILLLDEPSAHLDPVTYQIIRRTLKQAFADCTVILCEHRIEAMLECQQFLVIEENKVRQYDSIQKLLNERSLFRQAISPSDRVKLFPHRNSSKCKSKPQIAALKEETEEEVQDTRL

[3] = target: T1, NACHT, LRR and PYD domains-containing protein 3; assay: Inhibition of NLRP3 inflammasome (unknown origin) activation in LPS-primed bone marrow derived macrophage cells at 10 uM in presence of mono sodium urate relative to control
[4] = species: Homo sapiens; assay: Selectivity index, ratio of inhibition of NLRP3 inflammasome (unknown origin) activation in bone marrow derived macrophage cells at 10 uM to inhibition of CFTR in human HT-29 cells at 20 uM; assay type: cell-based
Procedure, shortened: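 Selectivity index: % NLRP3 inhibition in BMDMs at 10 μM divided by % CFTR inhibition in HT29 cells at 20 μM.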

[5] = Half life in human liver microsomes in presence of NADPH; assay type: ADME, Microsome
Procedure, shortened: (§1)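 Stability in human and mouse liver microsomes incubated with an NADPH regenerating system; half-life (min) and hepatic clearance (mL/min/kg) determined.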

[6] = Clearance in human liver microsomes in presence of NADPH; assay type: ADME, Microsome; procedure, shortened: as §1
[7] = Half life in mouse liver microsomes in presence of NADPH; assay type: ADME, Microsome; procedure, shortened: as §1
[8] = Clearance in mouse liver microsomes in presence of NADPH; assay type: ADME, Microsome; procedure, shortened: as §1
[9] = target: T1, NACHT, LRR and PYD domains-containing protein 3; assay: Inhibition of NLRP3 inflammasome (unknown origin) assessed as suppression of mono sodium urate-induced caspase 1 activation by immunoblot analysis
Procedure, shortened: (§2)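 LPS-primed BMDMs treated with graded doses of test compound, then stimulated with MSU; IL-1β and cleaved caspase-1 (p20) in culture supernatants detected by immunoblot.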

[10] = target: T1, NACHT, LRR and PYD domains-containing protein 3; assay: Inhibition of NLRP3 inflammasome (unknown origin) assessed as suppression of mono sodium urate-induced IL-1beta level by immunoblot analysis; procedure, shortened: as §2

SMILES | IC50 [1] | inhibition [2] | inhibition [3] | Selectivity Index [4] | half-life [5] | CLhep predicted [6] | half-life [7] | CLhep predicted [8] | inhibition [9] | inhibition [10]
O=C(O)c1ccc(/C=C2\SC(=S)N(Cc3cccc(F)c3)C2=O)cc1 | 3.52 µM | > 10% | 63% |  |  |  |  |  |  | 
O=C(c1ccc(/C=C2\SC(=S)N(c3cccc(OC(F)(F)F)c3)C2=O)cc1)N1CCOCC1 | 3.18 µM | 68% | 75% | 1.1 | 187 min | 3.9 mL/min/kg | 23.9 min | 58.1 mL/min/kg |  | 
CN1CCN(C(=O)c2ccc(/C=C3\SC(=S)N(c4cccc(OC(F)(F)F)c4)C3=O)cc2)CC1 | 2.57 µM | 69% | 76% | 1.1 | 27.1 min | 12.8 mL/min/kg | 3.7 min | 83 mL/min/kg |  | 
CN1CCN(C(=O)c2ccc(/C=C3\SC(=S)N(c4cccc([N+](=O)[O-])c4)C3=O)cc2)CC1 | 2.98 µM | 66% | 81% | 1.23 | 13.8 min | 15.8 mL/min/kg | 1.8 min | 86.5 mL/min/kg |  | 
O=C1/C(=C/c2ccc(-c3nnn[nH]3)cc2)SC(=S)N1CCc1cccc(C(F)(F)F)c1 | 6.5 µM |  | 67% |  |  |  |  |  |  | 
O=C1/C(=C/c2ccc(-c3nnn[nH]3)cc2)SC(=S)N1CCCc1cccc(C(F)(F)F)c1 | 4.85 µM | > 10% | 72% |  |  |  |  |  |  | 
O=C(O)c1ccc(/C=C2\SC(=S)N(Cc3cccc(OC(F)(F)F)c3)C2=O)cc1 | > 10 µM | 12% | 29% |  |  |  |  |  |  | 
C[C@]12CC[C@H]3[C@@H](CCC4=CC(=O)CC[C@@]43C)[C@@H]1CC[C@@H]2O [TESTOSTERONE] |  |  |  |  | 277 min | 2.8 mL/min/kg |  |  |  | 
CC(C)NCC(O)COc1cccc2ccccc12 (stereo not drawn) [PROPRANOLOL] |  |  |  |  | 15.6 min | 15.3 mL/min/kg | 1.7 min | 86.6 mL/min/kg |  | 
O=C(O)c1ccc(/C=C2\SC(=S)N(CCCc3cccc(C(F)(F)F)c3)C2=O)cc1 | 4.32 µM |  | 68% |  |  |  |  |  |  | 
O=C(O)c1ccc(/C=C2\SC(=S)N(c3cccc(C(F)(F)F)c3)C2=O)cc1 | 6.39 µM | 86% | 71% | 0.83 | 277 min | 2.8 mL/min/kg | 12.6 min | 69.8 mL/min/kg | Dose-dependent effect | Dose-dependent effect
